Laboratory results reported in ChEMBL document CHEMBL3797175, “Discovery of 6-(difluoro(6-(4-fluorophenyl)-[1,2,4]triazolo[4,3-b][1,2,4]triazin-3-yl)methyl)quinoline as a highly potent and selective c-Met inhibitor” (Eur J Med Chem, 2016).
pIC50: −log10 of the molar value. The source made the active and inactive calls. The rule behind the calls is not given here.

Tests used:
[1] = Half life in Sprague-Dawley rat at 2 mg/kg, iv administered as single dose; format: ADME, organism-based; conditions: in vivo
How it was run: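 Male Sprague Dawley rats (n=3), single dose. iv 2 mg/kg in 1% DMA/9% Cremophor/90% saline. po 10 mg/kg in 0.5% CMC-Na. Where iv was 10 mg/kg: 10% DMSO/10% Tween 80/80% (40% PEG40); po in that case in 10% DMSO/5% Tween 80/85% saline.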

[2] = Tmax in Sprague-Dawley rat at 10 mg/kg, po administered as single dose; format: ADME, organism-based; conditions: in vivo
How it was run: (§1)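 Male Sprague-Dawley rats (n=3), single dose. IV 2 mg/kg in 1% DMA/9% Cremophor/90% saline; PO 10 mg/kg in 0.5% CMC-Na. For one compound, IV 10 mg/kg in DMSO/Tween 80/PEG40 and PO 10 mg/kg in 10% DMSO/5% Tween 80/85% saline.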

[3] = Oral bioavailability in Sprague-Dawley rat at 10 mg/kg administered as single dose; format: ADME, organism-based; conditions: in vivo; how it was run: as §1
[4] = Antitumor activity against human EBC1 cells xenografted in athymic nude mouse assessed as tumor growth inhibition at 12.5 mg/kg, po bid for 21 days measured twice a week during compound dosing relative to control; format: functional; conditions: EBC-1, po, 504 h, read-out: TGI
How it was run: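 Nude mice bearing s.c. tumours. Cells were first grown s.c. to 700–800 mm³, then 1.5 mm³ fragments were transplanted s.c. into the right flank. Mice were randomised at 100–200 mm³ (n=6 treated, n=12 vehicle) and dosed orally twice daily for 21 days. Caliper measurement twice weekly; TV = length×width²/2. TGI taken on the final day versus vehicle; Student's t test.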

[5] = target: Receptor tyrosine-protein kinase erbB-4 (Homo sapiens) (UniProt Q15303); experiment: Inhibition of recombinant ERBB4 (unknown origin) using poly (Glu, Tyr) 4:1 as substrate at 1000 nM incubated for 60 mins by ELISA relative to control
Receptor tyrosine-protein kinase erbB-4 (Homo sapiens), sequence (Q15303 whole entry): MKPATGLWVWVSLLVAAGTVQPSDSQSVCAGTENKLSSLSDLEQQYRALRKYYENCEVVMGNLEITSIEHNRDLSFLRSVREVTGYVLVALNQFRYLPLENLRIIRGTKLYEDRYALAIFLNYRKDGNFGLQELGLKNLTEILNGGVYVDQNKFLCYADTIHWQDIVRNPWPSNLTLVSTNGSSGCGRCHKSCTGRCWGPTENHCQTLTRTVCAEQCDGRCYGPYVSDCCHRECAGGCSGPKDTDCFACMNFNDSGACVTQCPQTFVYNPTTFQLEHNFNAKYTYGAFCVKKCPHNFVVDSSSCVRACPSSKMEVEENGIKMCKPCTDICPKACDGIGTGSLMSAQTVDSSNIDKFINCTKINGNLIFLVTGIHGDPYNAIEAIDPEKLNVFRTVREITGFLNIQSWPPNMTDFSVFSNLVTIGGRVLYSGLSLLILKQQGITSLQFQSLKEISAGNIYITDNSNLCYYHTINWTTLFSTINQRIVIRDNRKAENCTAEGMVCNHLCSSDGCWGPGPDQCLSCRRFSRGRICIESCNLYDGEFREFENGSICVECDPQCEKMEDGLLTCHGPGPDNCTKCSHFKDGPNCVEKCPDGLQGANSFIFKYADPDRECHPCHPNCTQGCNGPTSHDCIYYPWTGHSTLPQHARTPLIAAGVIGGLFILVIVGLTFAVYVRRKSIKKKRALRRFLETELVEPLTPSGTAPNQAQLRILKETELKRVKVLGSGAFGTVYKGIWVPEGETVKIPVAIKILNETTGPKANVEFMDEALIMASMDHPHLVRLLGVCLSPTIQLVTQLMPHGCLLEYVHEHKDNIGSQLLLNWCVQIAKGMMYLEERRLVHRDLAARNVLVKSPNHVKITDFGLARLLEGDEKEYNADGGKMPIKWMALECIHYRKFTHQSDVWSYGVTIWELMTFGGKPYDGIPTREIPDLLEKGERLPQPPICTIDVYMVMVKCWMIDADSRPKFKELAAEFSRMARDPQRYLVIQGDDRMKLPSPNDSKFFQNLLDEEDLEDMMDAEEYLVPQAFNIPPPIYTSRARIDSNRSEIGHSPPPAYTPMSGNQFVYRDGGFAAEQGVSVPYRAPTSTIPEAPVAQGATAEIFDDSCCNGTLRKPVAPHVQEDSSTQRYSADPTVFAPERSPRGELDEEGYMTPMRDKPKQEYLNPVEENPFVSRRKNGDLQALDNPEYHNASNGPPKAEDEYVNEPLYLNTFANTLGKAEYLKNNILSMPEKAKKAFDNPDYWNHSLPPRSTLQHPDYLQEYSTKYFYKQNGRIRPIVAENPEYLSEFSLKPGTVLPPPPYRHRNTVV
How it was run: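 Recombinant tyrosine kinases assayed on wells precoated with poly(Glu,Tyr)4:1 (20 µg/mL). ATP 10 µmol/L in HEPES pH 7.4 buffer with MgCl2, MnCl2, Na3VO4 and DTT; compound in 1% DMSO, 1% DMSO as control. Reaction 60 min at 37 °C. Phosphotyrosine detected with PY99 and HRP anti-mouse, o-phenylenediamine, A490. Inhibition % relative to control; two experiments.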

[6] = Selectivity ratio of IC50 for human AGS cells to IC50 for mouse BAF3 cells expressing TPR-MET; format: ADME, cell-based
How it was run: (§2)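 Both IC50s in each ratio come from one proliferation assay. Cells were seeded and exposed the next day to a range of concentrations for 72 h, then read by SRB or MTT. IC50s were fitted by four-parameter concentration–response, with each concentration at least in triplicate and at least 2 experiments. BaF3/TPR-Met is murine pre-B BaF3 transfected with TPR-MET and puromycin-selected.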

[7] = Selectivity ratio of IC50 for human SNU1 cells to IC50 for human EBC1 cells; format: ADME, cell-based
[8] = target: Hepatocyte growth factor receptor (Homo sapiens, UniProt P08581); experiment: Inhibition of c-Met in human EBC1 cells assessed as reduction in AKT phosphorylation at Serine 473 at 10 nM after 1 hr by Western blot analysis; format: cell-based
Hepatocyte growth factor receptor, sequence (P08581 whole entry): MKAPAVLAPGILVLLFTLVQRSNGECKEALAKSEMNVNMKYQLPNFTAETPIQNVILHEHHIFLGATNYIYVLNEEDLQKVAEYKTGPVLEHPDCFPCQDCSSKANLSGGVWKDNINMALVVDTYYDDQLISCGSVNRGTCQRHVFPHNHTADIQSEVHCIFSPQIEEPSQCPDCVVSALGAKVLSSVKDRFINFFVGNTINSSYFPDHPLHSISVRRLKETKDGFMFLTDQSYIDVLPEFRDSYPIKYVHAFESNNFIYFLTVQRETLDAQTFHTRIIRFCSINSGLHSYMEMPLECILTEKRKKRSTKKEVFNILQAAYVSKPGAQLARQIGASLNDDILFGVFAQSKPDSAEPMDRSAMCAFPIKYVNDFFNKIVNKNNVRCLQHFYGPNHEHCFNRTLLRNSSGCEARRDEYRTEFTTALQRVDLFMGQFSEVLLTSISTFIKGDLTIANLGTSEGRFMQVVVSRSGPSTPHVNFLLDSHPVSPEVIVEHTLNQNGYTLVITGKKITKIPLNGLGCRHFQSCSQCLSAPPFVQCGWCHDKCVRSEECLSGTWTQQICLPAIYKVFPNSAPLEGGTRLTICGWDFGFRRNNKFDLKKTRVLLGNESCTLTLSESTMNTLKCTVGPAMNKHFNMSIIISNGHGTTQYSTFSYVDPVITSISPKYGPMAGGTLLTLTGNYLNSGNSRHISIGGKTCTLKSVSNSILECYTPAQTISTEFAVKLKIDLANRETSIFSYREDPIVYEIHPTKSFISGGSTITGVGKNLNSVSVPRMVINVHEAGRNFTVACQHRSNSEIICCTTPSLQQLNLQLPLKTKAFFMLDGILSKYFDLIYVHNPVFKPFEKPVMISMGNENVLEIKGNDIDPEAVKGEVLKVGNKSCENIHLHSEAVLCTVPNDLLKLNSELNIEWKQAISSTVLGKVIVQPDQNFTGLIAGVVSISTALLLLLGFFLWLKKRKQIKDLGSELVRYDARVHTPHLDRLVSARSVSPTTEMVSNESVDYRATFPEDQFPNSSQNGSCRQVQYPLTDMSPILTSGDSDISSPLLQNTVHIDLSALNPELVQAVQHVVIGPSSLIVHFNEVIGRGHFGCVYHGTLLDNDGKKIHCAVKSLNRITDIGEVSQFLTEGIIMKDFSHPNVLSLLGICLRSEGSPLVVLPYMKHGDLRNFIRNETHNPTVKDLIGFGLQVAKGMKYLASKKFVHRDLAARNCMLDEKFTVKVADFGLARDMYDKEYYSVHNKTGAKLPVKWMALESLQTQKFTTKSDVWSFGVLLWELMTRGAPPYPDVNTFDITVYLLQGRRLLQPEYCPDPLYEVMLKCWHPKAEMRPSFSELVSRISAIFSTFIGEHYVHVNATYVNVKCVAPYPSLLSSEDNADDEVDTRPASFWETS
How it was run: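 EBC-1 or MKN45 cells treated with compound 1 h at 37 °C without HGF, then lysed in 1× SDS sample buffer. Lysates run on 10% SDS-PAGE and transferred to nitrocellulose. Probed with antibodies to c-Met, phospho-c-Met, phospho-ERK1/2, phospho-AKT, AKT and GAPDH, then HRP secondary. ECL detection.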

[9] = target: TPR/MET fusion protein (Mus musculus) (UniProt P16056+F6ZDS4); experiment: Inhibition of TPR-MET in mouse BAF3 cells assessed as reduction in ERK phosphorylation at Threonine 202 at 10 nM after 1 hr by Western blot analysis; format: cell-based
How it was run: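 BaF3 stably expressing TPR-MET (puromycin-selected), grown with IL-3-conditioned medium. Treated 1 h at 37 °C, lysed in SDS sample buffer. 10% SDS-PAGE and immunoblot for phospho-c-Met, phospho-ERK1/2, phospho-AKT and totals; ECL detection.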

NCI-H226 = experiment: Antiproliferative activity against human NCI-H226 cells after 72 hrs by SRB or MTT assay; format: functional, cell-based; conditions: NCI-H226, 72 h
How it was run: (§3)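 Cells seeded, exposed next day to a range of concentrations for 72 h. Growth read by sulforhodamine B or MTT. IC50 from four-parameter concentration-response fit. Each concentration tested at least in triplicate, with at least 2 experiments.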

[10] = Antiproliferative activity against human SPCA4 cells after 72 hrs by SRB or MTT assay; format: functional, cell-based; conditions: SPC-A4, 72 h; how it was run: as §3
[11] = Antiproliferative activity against human SPCA1 cells after 72 hrs by SRB or MTT assay; format: functional, cell-based; conditions: SPCA1, 72 h; how it was run: as §3
SNU1 = experiment: Antiproliferative activity against human SNU1 cells after 72 hrs by SRB or MTT assay; format: functional, cell-based; conditions: SNU1, 72 h; how it was run: as §3
[12] = Selectivity ratio of IC50 for human U87MG cells to IC50 for human MKN45 cells; format: ADME, cell-based; conditions: u-87mg atcc
[13] = Selectivity ratio of IC50 for human Bel7404 cells to IC50 for mouse BAF3 cells expressing TPR-MET; format: ADME, cell-based; how it was run: as §2
[14] = Selectivity ratio of IC50 for human HCT116 cells to IC50 for mouse BAF3 cells expressing TPR-MET; format: ADME, cell-based; how it was run: as §2
[15] = Selectivity ratio of IC50 for human NCI-H358 cells to IC50 for human MKN45 cells; format: ADME, cell-based; how it was run: as §2
[16] = Selectivity ratio of IC50 for human NCI-H596 cells to IC50 for human MKN45 cells; format: ADME, cell-based; conditions: mkn-45; how it was run: as §2
[17] = Selectivity ratio of IC50 for human NCI-H460 cells to IC50 for human EBC1 cells; format: ADME, cell-based; how it was run: as §2
[18] = Selectivity ratio of IC50 for human NCI-H460 cells to IC50 for mouse BAF3 cells expressing TPR-MET; format: ADME, cell-based; how it was run: as §2
[19] = Selectivity ratio of IC50 for human SGC7901 cells to IC50 for human MKN45 cells; format: ADME, cell-based; conditions: sgc-7901
How it was run: (§4)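 Each cell line was seeded in 96-well plates, then exposed the next day to a range of compound concentrations for 72 h. Growth was read by SRB or MTT assay, and IC50 was fitted by a four-parameter concentration-response curve. Each concentration was run at least in triplicate, in at least 2 experiments. BaF3/TPR-Met are murine pre-B BaF3 cells transfected with TPR-MET cDNA and selected in puromycin.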

[20] = Selectivity ratio of IC50 for human SGC7901 cells to IC50 for mouse BAF3 cells expressing TPR-MET; format: ADME, cell-based; how it was run: as §4
[21] = Selectivity ratio of IC50 for human MGC803 cells to IC50 for human MKN45 cells; format: ADME, cell-based; conditions: mgc-803; how it was run: as §2
[22] = Selectivity ratio of IC50 for human MGC803 cells to IC50 for mouse BAF3 cells expressing TPR-MET; format: ADME, cell-based; how it was run: as §2
[23] = Selectivity ratio of IC50 for human SPCA1 cells to IC50 for human MKN45 cells; format: ADME, cell-based; conditions: SPCA1 cells versus MKN45 cells

Question: With `Fc1ccc(-c2cnc3nnc(C(F)(F)c4ccc5ncccc5c4)n3n2)cc1` as the compound, how does the half-life [1] read?
Answer: 1.23 h

Question: And the Tmax [2]?
Answer: 1 h

Question: What about the bioavailability [3] of the same compound?
Answer: 48.3%

Question: What about the inhibition in vivo at 12.5 mg/kg [4] of the same compound?
Answer: 75.6%

Question: And the inhibition [5]?
Answer: 26.8%

Question: What about the “Ratio IC50” value [6] of the same compound?
Answer: 10000

Question: What about the “Ratio IC50” value [7] of the same compound?
Answer: 10000

Question: What about the inhibition [8] of the same compound?
Answer: Active

Question: And the inhibition [9]?
Answer: Active

Question: What about the pIC50 (NCI-H226) of the same compound?
Answer: < 5.00

Question: And the pIC50 [10]?
Answer: < 5.00

Question: And the pIC50 [11]?
Answer: < 5.00

Question: What about the pIC50 (SNU1) of the same compound?
Answer: < 5.00

Question: And the “Ratio IC50” value [12]?
Answer: 10000

Question: And the “Ratio IC50” value [13]?
Answer: 10000

Question: And the “Ratio IC50” value [14]?
Answer: 10000

Question: What about the “Ratio IC50” value [15] of the same compound?
Answer: 10000

Question: And the “Ratio IC50” value [16]?
Answer: 10000

Question: And the “Ratio IC50” value [17]?
Answer: 10000

Question: What about the “Ratio IC50” value [18] of the same compound?
Answer: 10000

Question: And the Ratio IC50 [19]?
Answer: > 10000

Question: And the Ratio IC50 [20]?
Answer: > 10000

Question: And the Ratio IC50 [21]?
Answer: > 10000

Question: What about the Ratio IC50 [22] of the same compound?
Answer: > 10000

Question: And the selectivity ratio [23]?
Answer: > 10000
